Results collected from several papers.
Lines come from different studies, so protocols differ.
Target: SRSF protein kinase 2 (SRPK2, Homo sapiens, UniProt P78362)

Compound | read-out | mode | method | concentration | endpoint | value
CCN(CC)CCNC(=O)c1c(C)[nH]c(/C=C2\C(=O)Nc3ccc(F)cc32)c1C | enzyme activity | inhibitor |  | 10 µM | inhibition | 37%
CN1CCN(c2cnc3c(C4CCN(C(=O)c5ccc(OC(F)(F)F)cc5N)CC4)ncnc3c2)CC1 | cell-free assay |  | competition with immobilised ligand | 1 µM | remaining binding | 78%
CC(C)(C)c1nc2c(s1)c1nc(N)ncc1c1ccc(NS(=O)(=O)c3c(F)cccc3F)c(F)c12 | enzyme activity | inhibitor | radiometric | 1 µM | remaining activity | 108%
CC/C(=N\NC(=O)NCc1cccc(O)c1)c1ccc(O)c(C)c1O | enzyme activity | inhibitor |  | 0.1 µM | inhibition | -2.2%
COc1cc2ncnc(Nc3ccc(Oc4ccccc4)c(C)c3C)c2cc1OC | enzyme activity | inhibitor |  | 1 µM | inhibition | -3%
Cc1ccc(Nc2nccc(N(C)c3ccc4c(C)n(C)nc4c3)n2)cc1S(N)(=O)=O | enzyme activity | inhibitor |  | 10 µM | inhibition | 4%
Cc1ccc(C(=O)Nc2ccc(CN3CCN(C)CC3)c(C(F)(F)F)c2)cc1C#Cc1cnc2cccnn12 | enzyme activity | inhibitor |  | 23.5 nM | remaining activity | 94%
CCN(CC)c1ccc(C2=NNC(=O)CC2C)cc1[N+](=O)[O-] (centres unmarked) | enzyme activity | inhibitor |  | 10 µM | remaining activity | 100%
CNC(=O)Nc1ccc2c(c1)[C@@]1(CC2)OC(=O)N(CC(=O)N(Cc2ccc(F)cc2)[C@@H](C)C(F)(F)F)C1=O | cell-free assay |  | competition with immobilised ligand | 1 µM | remaining binding | 100%
CCOc1cc(-c2nncn2C)ccc1Nc1ncc2cc(C)nc(NCC(C)(C)C)c2n1 | enzyme activity | inhibitor | FRET | 1 µM | inhibition | < 15%
C#Cc1cccc(Nc2ncnc3cc(OCCOC)c(OCCOC)cc23)c1 | cell-free assay |  |  | 0.5 µM | remaining signal | 101%
COc1cc(-c2cc(-c3ccc(N4CCNCC4)cc3)cnc2C)cc(OC)c1OC | enzyme activity | inhibitor |  | 0.1 µM | inhibition | 2%
Cn1c2c(Cl)c(Cl)ccc2c2cc(N)[nH]c(=O)c21 | thermal stability |  | DSF | 10 µM | ΔTm | 0.1 °C
CNC(=O)c1cc(Oc2ccc(NC(=O)Nc3ccc(Cl)c(C(F)(F)F)c3)cc2)ccn1 | enzyme activity | inhibitor |  | 10 µM | inhibition | 12%
CCOCCn1cc(C(=O)Nc2ccc(-n3nc(-c4cccnc4)cc3C(F)(F)F)cn2)ccc1=O | cell-free assay |  | competition with immobilised ligand | 1 µM | remaining binding | 100%
Cn1c2c(c3ccc(Cl)c(Cl)c31)C(C#N)C1(CCOCC1)NC2=O (centres unmarked) | thermal stability |  | DSF | 10 µM | ΔTm | 0.2 °C

Compound | read-out | mode | method | concentration | endpoint | value
N#CCCc1ccc2c(c1)-c1[nH]c3ccc([N+](=O)[O-])cc3c1CC(=O)N2 | cell-free assay |  |  | 0.5 µM | remaining signal | 109%
N#CC1(c2ccccn2)CCN(Cc2cc(C(=O)N3CCCC3)c(=O)n3ccccc23)CC1 | cell-free assay |  | competition with immobilised ligand | 1 µM | remaining binding | 84%
O=C(Nc1cnn(-c2csc(C(=O)NC3COC3)c2)c1)Nc1ccccc1Cl | enzyme activity | inhibitor |  | 5 µM | remaining activity | 95.6%
Cn1c2c(c3ccccc31)C(C#N)C(C)(C)NC2=O (centres unmarked) | thermal stability |  | DSF | 10 µM | ΔTm | 0 °C
CNC(=O)c1ccc(Nc2ncc(C(F)(F)F)c(NCc3nccnc3N(C)S(C)(=O)=O)n2)cc1 | cell-free assay |  | competition with immobilised ligand | 0.1 µM | remaining binding | 100%
O=C1NC(=O)c2cc(Nc3ccc(F)cc3)c(Nc3ccc(F)cc3)cc21 | cell-free assay |  |  | 0.5 µM | remaining signal | 92.3%
CC(C1CC1)n1cnc2c(NCc3cccc(C(F)(F)F)c3)nc(NCCN(C)C)nc21 (centres unmarked) | enzyme activity | inhibitor |  | 5 µM | inhibition | > 50%
Cn1c2c(c3ccc(Cl)c(Cl)c31)C(C#N)C1(CCCC1)NC2=O (centres unmarked) | thermal stability |  | DSF | 10 µM | ΔTm | 0 °C
CO[C@@H](C)c1c(Nc2ccc([C@H](N(C)C(=O)C3CCS(=O)(=O)CC3)C(F)(F)F)cc2)cnc2cc(Cl)nn12 | cell-free assay |  | competition with immobilised ligand | 1 µM | remaining binding | 100%
Cn1c2c(Cl)c(Cl)ccc2c2cc[nH]c(=O)c21 | thermal stability |  | DSF | 10 µM | ΔTm | -0.2 °C
O=C(NS(=O)(=O)c1ccc(NCC2CCOCC2)c([N+](=O)[O-])c1)c1ccc(N2CCN(Cc3ccc(C(F)(F)F)cc3-c3ccc(Cl)cc3)CC2)cc1Oc1cnc2[nH]ccc2c1 | cell-free assay |  | competition with immobilised ligand | 1 µM | remaining binding | 100%
Cc1cc(NC(=O)c2cccc3cc(-c4cccc5[nH]nc(N)c45)ccc23)ccc1F | enzyme activity | inhibitor |  | 0.1 µM | activity vs control | 103%
N#CC1c2c([nH]c3c(Cl)c(Cl)ccc23)C(=O)NC12CCCCC2 (racemic) | thermal stability |  | DSF | 10 µM | ΔTm | 0.7 °C
CCCOc1ccc(OC)c(F)c1C(=O)c1ccc(C(=O)N[C@@H]2CNC[C@H]2NC(=O)c2ccc3[nH]ncc3c2)cc1 | enzyme activity | inhibitor |  | 10 µM | remaining activity | 93%
Cn1c2c(c3ccc(Cl)c(Cl)c31)C(C#N)C1(CCCCC1)NC2=O (racemic) | thermal stability |  | DSF | 10 µM | ΔTm | 0.2 °C
CN([C@@H]1CCc2c(CC(=O)O)c3ccccc3n2C1)S(=O)(=O)c1ccc(F)cc1 | cell-free assay |  | competition with immobilised ligand | 1 µM | remaining binding | 100%
